Results from PMC9924099 (Journal of medicinal chemistry, 2021).
pIC50: −log10 of the molar value. Where two headings read alike, the source gives them in different places.

Columns and labels:
[1] = tested on: p53^R273H MDA-MB-468 cells; experiment: Annexin V staining; assay type: cell-based, human; conditions: MDA-MB-468, 6 μM or 12 μM, 24 h
[2] = tested on: WT p53 MCF-7 cells; experiment: Annexin V staining; assay type: cell-based, human; conditions: MCF-7, 24 h
In short: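 After 24 h exposure to test compound or DMSO, MCF-7 cells (RPMI 1640, 10% FBS, 1% penicillin/streptomycin, 1% L-glutamine) were scraped, PBS-washed and taken up in Annexin V binding buffer. They were stained with fluorochrome-conjugated Annexin V for 15 min at RT in the dark, then PI staining solution was added. Flow cytometry read-out; % Annexin V-positive cells expressed relative to DMSO.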

[3] = target: p53^R280K in MDA-MB-231 cells (Homo sapiens, UniProt P04637, R280K); experiment: Western blot of p53 expression; assay type: cell-based; conditions: MDA-MB-231, 6 μM or 12 μM, 24 h
In short: (§1)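 Cells were treated 24 h with 6 μM or 12 μM test compound or DMSO and lysed in NP-40/Tris-Cl pH 8.0 buffer with protease inhibitors. Load on 4–12% SDS-PAGE was 20 μg for MDA-MB-231 and MDA-MB-468 or 50 μg for MCF-7. After PVDF transfer, blots were probed with p53 DO-1 antibody, reprobed for GAPDH as loading control and developed by ECL.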

[4] = tested on: p53^R280K MDA-MB-231 cells; experiment: Annexin V staining; assay type: cell-based, human; conditions: MDA-MB-231, 6 μM or 12 μM, 24 h
[5] = tested on: WT p53 MCF-7 cells; experiment: WST-1 cell proliferation assay; assay type: cell-based, human; conditions: MCF-7, 24 h or 72 h; compared to mutant p53 cells
In short: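 WST-1 assay. Test compound in DMSO was added to cells at 40,000 cells/ml, giving 1% DMSO final, and plated at 4,000 cells/well in duplicate; medium-only wells served as background. Incubation was 24 h or 72 h at 37 °C, then WST-1 for 2 h and OD450 read. Proliferation is expressed as % of DMSO control; triplicate experiments. MCF-7 grown in RPMI 1640, MDA-MB-436 in DMEM.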

[6] = tested on: p53^R280K MDA-MB-231 cells; experiment: WST-1 cell proliferation assay; assay type: cell-based, human; conditions: for pIC50: Homo sapiens, read-out: IC50, inhibition of cell proliferation; for inhibition of cell proliferation (in words): MDA-MB-231, 24 h or 72 h
[7] = target: p53^R273H in MDA-MB-468 cells (Homo sapiens, UniProt P04637, R273H); experiment: Western blot of p53 expression; assay type: cell-based; conditions: MDA-MB-468, 6 μM or 12 μM, 24 h
In short: as §1

[8] = target: WT p53 in MCF-7 cells (Homo sapiens, UniProt P04637); experiment: Western blot of p53 expression; assay type: cell-based; conditions: MCF-7, 6 μM or 12 μM, 24 h
In short: as §1

[9] = tested on: p53^R273H MDA-MB-468 cells; experiment: WST-1 cell proliferation assay; assay type: cell-based, human; conditions: MDA-MB-468, 24 h or 72 h
[10] = Log P determination; assay type: physicochemical; conditions: octanol/sodium phosphate buffer (pH 7.4)

| Structure (SMILES) | increase in Annexin V stained cells compared to DMSO [2] | mutant p53 expression (western blot) [3] | inhibition of cell proliferation / sensitivity (in words) [5] | inhibition of cell proliferation (in words) [6] | mutant p53 expression (western blot) [7] | WT p53 expression (western blot) [8] | further results |
| --- | --- | --- | --- | --- | --- | --- | --- |
| S=C=NCC12CC3CC(CC(C3)C1)C2 [Ad-ITC 3, 1-Isothiocyanatomethyladamantane] | did not display any significant increase | differential decrease in the expression of mutant p53 | remarkably less sensitive | dose-dependent activity | differential decrease in the expression of mutant p53 | did not decrease WT p53 expression | increase in Annexin V stained cells compared to DMSO [1]: 2.0-5.1 fold; increase in Annexin V stained cells compared to DMSO [4]: 2.0-5.1 fold; pIC50 ([6]; MDA-MB-231, 24 h): 4.32 to 4.62; pIC50 ([6]; MDA-MB-231, 72 h): 4.32 to 4.62 |
| CC12CC3CC(C)(C1)CC(N=C=S)(C3)C2 [Ad-ITC 11, 1-Isothiocyanato-3,5-dimethyladamantane] | – | – | – | failed to show any significant inhibition of cell proliferation | – | – | – |
| S=C=Nc1ccc(C23CC4CC(CC(C4)C2)C3)cc1 [Ad-ITC 7, 1-(4-Isothiocyanatophenyl)adamantane] | – | – | – | significantly less potent than Ad-ITCs 3, 5, and 6 | – | – | – |
| C1C2CC3CC1CC(C2)C3 [adamantane, Adamantane, reference compound] | – | – | did not inhibit MCF-7 cell proliferation | did not inhibit MDA-MB-231 cells proliferation | – | – | inhibition of cell proliferation (in words) [9]: did not inhibit MDA-MB-468 cells proliferation |
| S=C=NCCOC12CC3CC(CC(C3)C1)C2 [Ad-ITC 8, 1-(2-Isothiocyanatoethoxy)adamantane] | – | – | – | not active in vitro | – | – | logP at 18 h [10]: 4.42 |
| CCCC(CN=C=S)C1C2CC3CC(C2)CC1C3 (stereo not shown) [Ad-ITC 10, 2-(1-Isothiocyanatopentan-2-yl)adamantane] | – | – | – | did not show any significant inhibition | – | – | – |
| S=C=NC1C2CC3CC(C2)CC1C3 (stereo not shown) [Ad-ITC 2, 2-Isothiocyanatoadamantane] | – | – | – | failed to show any significant inhibition of cell proliferation | – | – | – |
| S=C=NCCC12CC3CC(CC(C3)C1)C2 [Ad-ITC 5, 1-Isothiocyanato-2-(adamantan-1-yl)ethane] | did not display any significant increase | differential decrease in the expression of mutant p53 | did not inhibit MCF-7 cell proliferation | – | differential decrease in the expression of mutant p53 | did not decrease WT p53 expression | pIC50 ([6]; MDA-MB-231, 24 h): 4.32 to 4.62; pIC50 ([6]; MDA-MB-231, 72 h): 4.62 to 4.92; logP at 18 h [10]: 4.76 |
| S=C=NC12CC3CC(CC(C3)C1)C2 [Ad-ITC 1, 1-Isothiocyanatoadamantane] | did not display any significant increase | no depletion | – | failed to show any significant inhibition of cell proliferation | no depletion | did not decrease WT p53 expression | increase in Annexin V stained cells compared to DMSO [1]: did not induce significant increase in apoptosis; increase in Annexin V stained cells compared to DMSO [4]: did not induce significant increase in apoptosis |
| CC(C)(COC12CC3CC(CC(C3)C1)C2)N=C=S [Ad-ITC 9, 1-(2-Isothiocyanato-2-methylpropoxy)adamantane] | – | – | – | not active in vitro | – | – | – |
| O=C1CNC(=S)N1CCC12CC3CC(CC(C3)C1)C2 [Ad-compound 13, 3-(2-(Adamantan-1-yl)ethyl)-2-thioxoimidazolidin-4-one] | did not display any significant increase | failed to affect mutant p53 expression | did not inhibit MCF-7 cell proliferation | did not inhibit the proliferation | failed to affect mutant p53 expression | did not decrease WT p53 expression | inhibition of cell proliferation (in words) [9]: did not inhibit MDA-MB-468 cells proliferation; increase in Annexin V stained cells compared to DMSO [1]: did not induce significant increase in apoptosis; increase in Annexin V stained cells compared to DMSO [4]: did not induce significant increase in apoptosis |
| O=C(CC12CC3CC(CC(C3)C1)C2)N=C=S [Ad-ITC 12, 2-(Adamantan-1-yl)acetyl isothiocyanate] | – | – | – | failed to inhibit the cell proliferation | – | – | – |
| CC(N=C=S)C12CC3CC(CC(C3)C1)C2 (stereo not shown) [Ad-ITC 4, 1-Isothiocyanato-1-(adamantan-1-yl)ethane] | – | – | – | did not show any significant inhibition | – | – | – |
